Assay results from ChEMBL document CHEMBL3576863, “Structural requirements for bisphosphonate binding on hydroxyapatite: NMR study of bisphosphonate partial esters” (ACS Med Chem Lett, 2015).
Active and inactive are the calls of the source. The rule behind the calls is not given here.

Tested on: Hydroxyapatite
Assay: Binding affinity to hydroxyapatite at 3.6 to 10.7 mM after 1 hr by NMR analysis relative to control
Conditions: not given
How it was run: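 Hydroxyapatite (HAP) used as a synthetic bone surrogate. BP solution mixed with HAP for 1 h. Bound fraction expressed as percent of BP bound to HAP, calculated from the concentration difference of the BP solution before and after HAP incubation. Statistics by t test.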
COP(=O)(O)C(C)(O)P(=O)(O)O (stereo unspecified) showed an Activity of 55.6%. Work on COP(=O)(OC)C(C)(O)P(=O)(O)O (stereo unspecified) yielded an Activity of 12.6%. For COP(=O)(O)CP(=O)(O)O, the Activity was 18.6%. In the case of COP(=O)(O)CP(=O)(OC)OC, the Activity is reported as “inactive”. Compound COP(=O)(O)C(C)(O)P(=O)(O)OC (stereo unspecified) has an Activity of 3.8%. Work on CC(O)(P(=O)(O)O)P(=O)(O)Oc1ccccc1 (stereo unspecified) yielded an Activity of 48%. COP(=O)(OC)C(O)(CCCN)P(=O)(O)O (stereo unspecified) showed an Activity of 21.7%. For CC(C)OP(=O)(O)C(Cl)(Cl)P(=O)(O)O, the Activity was “inactive”. Work on CC(C)OP(=O)(OC(C)C)C(C)(O)P(=O)(O)O (stereo unspecified) yielded an Activity of 11.4%. In the case of COP(=O)(O)C(C)(O)P(=O)(OC)OC (stereo unspecified), the Activity is reported as “inactive”. For COP(=O)(O)CP(=O)(O)OC, the Activity was “inactive”. In the case of COP(=O)(O)C(Cl)(Cl)P(=O)(O)O, the Activity is reported as “inactive”. CC(=O)NCCCC(OC(C)=O)(P(=O)(O)O)P(=O)(O)O showed an Activity of 47.7%. COP(=O)(O)C(O)(CCCN)P(=O)(O)O (stereo unspecified) showed an Activity of 31%.

Tested on: not listed separately
Assay: Half life in human plasma at 2.5 to 4 mg/kg, iv
Assay type: ADME, organism-based
Conditions: not given
In the case of O=P(O)(O)C(Cl)(Cl)P(=O)(O)O [CLODRONIC ACID], the half-life is reported as 60 min.

Tested on: Hydroxyapatite
Assay: Binding affinity to hydroxyapatite at 3.2 to 3.7 mM after 1 hr by NMR analysis relative to control
Conditions: not given
How it was run: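 Synthetic hydroxyapatite used as a bone model. Each bisphosphonate solution was mixed with HAP for 1 h. Percent HAP-bound was calculated from the solution concentration difference before and after incubation. Statistical comparison by t test.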
For NCCCC(O)(P(=O)(O)O)P(=O)(O)O, the Activity was 70%. With CC(O)(P(=O)(O)O)P(=O)(O)O [ETIDRONIC ACID] the Activity was 70%. For O=P(O)(O)C(Cl)(Cl)P(=O)(O)O [CLODRONIC ACID], the Activity was 41.9%. For O=P(O)(O)CP(=O)(O)O, the Activity was 70%.

Tested on: Homo sapiens
Assay: Half life in human plasma at 1 mg/kg, iv
Assay type: ADME, organism-based
Conditions: in vivo
NCCC(O)(P(=O)(O)O)P(=O)(O)O [PAMIDRONIC ACID] showed a t1/2 of 1 h.

Tested on: not listed separately
Assay: Half life in human plasma at 0.015 mg/kg, iv
Assay type: ADME, organism-based
Conditions: not given
Work on CC(O)(P(=O)(O)O)P(=O)(O)O [ETIDRONIC ACID] yielded a half-life of 60 min.
